Data set [1] deals with T1, Mas-related G-protein coupled receptor member X1 (Homo sapiens, UniProt Q96LB2). Description: Positive allosteric modulator activity at human MRGPRX1 transfected in HEK293 cells in presence of BAM8-22 by Fulo4AM dye based FLIPR assay. Type of data set: cell-based.
Data set [2] deals with T1, Mas-related G-protein coupled receptor member X1. Briefly: Positive allosteric modulator activity at human MRGPRX1 transfected in HEK293 cells assessed as maximal efficacy in presence of BAM8-22 by Fulo4AM dye based FLIPR assay relative to control. Format: cell-based. As to conditions: filed as positive allosteric modulator.
The nature of data set [3]: Metabolic stability in mouse microsome assessed as compound remaining measured after 30 min in presence of NADPH regenerating system by LC-MS/MS analysis. Type of data set: ADME, Liver. The settings on record: microsomes, 0.5 h.
Data set [4] is described as follows: Metabolic stability in mouse microsome assessed as compound remaining measured after 60 min in presence of NADPH regenerating system by LC-MS/MS analysis. Format: ADME, Liver. The settings on record: microsomes, 1 h.
A short description of data set [5]: Metabolic stability in human microsome assessed as compound remaining measured after 30 min in presence of NADPH regenerating system by LC-MS/MS analysis. Type of data set: ADME, Liver. As to conditions: microsomes, 0.5 h.
Data set [6] can be described thus: Metabolic stability in human microsome assessed as compound remaining measured after 60 min in presence of NADPH regenerating system by LC-MS/MS analysis. Format: ADME, Liver. As to conditions: microsomes, 1 h.
Data set [7] can be described thus: Acute toxicity in mouse expressing MRGPRX1 assessed as itching by measuring spontaneous scratching bouts at 100 mg/kg, po measured upto 1 hr. Type of data set: organism-based. The settings on record: in vivo. Put shortly:
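Awake, free-moving humanized MRGPRX1 mice (human MRGPRX1 expressed in nociceptive DRG neurons in place of murine MrgprC11) were dosed orally at 100 mg/kg. Spontaneous behaviour was video-recorded for 0–1 h after dosing, and scratch bouts were counted and compared with vehicle-treated mice.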

In data set [8] the target is T2, Mas-related G-protein coupled receptor member X2 (Homo sapiens) (UniProt Q96LB1).
T2 sequence (whole entry): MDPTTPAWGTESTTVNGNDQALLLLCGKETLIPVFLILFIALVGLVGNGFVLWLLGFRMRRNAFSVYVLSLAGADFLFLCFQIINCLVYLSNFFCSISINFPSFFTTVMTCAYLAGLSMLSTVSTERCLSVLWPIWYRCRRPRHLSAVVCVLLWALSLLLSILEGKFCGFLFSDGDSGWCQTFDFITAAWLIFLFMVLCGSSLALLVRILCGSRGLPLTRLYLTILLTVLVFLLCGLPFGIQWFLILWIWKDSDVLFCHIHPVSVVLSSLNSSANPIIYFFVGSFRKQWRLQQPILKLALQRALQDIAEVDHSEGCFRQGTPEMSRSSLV
Description: Positive allosteric modulator activity at human MRGPRX2 transfected in HEK293 cells at 5 uM in presence of C48/80 by Fluo-4 AM-based FLIPR assay. Type of data set: cell-based. Put shortly: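 MRGPRX2 stably expressed in HEK293 cells; compound tested with an EC20 level of the orthosteric agonist C48/80, calcium response detected with Fluo-4 AM.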

A short description of data set [9]: Acute toxicity in mouse expressing MRGPRX1 assessed as impaired exploratory activity at 100 mg/kg, po by open field test. Format: organism-based. As to conditions: in vivo. Put shortly: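 Naïve humanized MRGPRX1 mice were dosed at 100 mg/kg po, with vehicle-treated mice as a parallel group. Exploratory performance in an open field test was compared with each animal's pre-drug values.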

The nature of data set [10]: Tmax in CD1 mouse plasma at 100 mg/kg, po measured upto 6 hrs by LC-MS/MS analysis. Type of data set: ADME, organism-based. The settings on record: in vivo. Put shortly: (§1)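 Male CD-1 mice (25–30 g, n=3 per time point) dosed 100 mg/kg by oral gavage in 5% dimethylacetamide/10% Cremophor EL/10% Tween80/25% PEG400/50% water. Killed at 0.25–6 h; cardiac-puncture plasma, brain and spinal cord collected. Acetonitrile extraction with losartan internal standard, LC/MS/MS; calibration 0.01–10 nmol/mL, 1/x weighting. Tissue-to-plasma ratios by AUC.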

Data set [11] can be described thus: Tmax in CD1 mouse brain at 100 mg/kg, po measured upto 6 hrs by LC-MS/MS analysis. Type of data set: ADME, organism-based. As to conditions: in vivo. The method, boiled down:
as §1

Data set [12] is described as follows: Tmax in CD1 mouse spinal cord at 100 mg/kg, po measured upto 6 hrs by LC-MS/MS analysis. Type of data set: ADME, organism-based. As to conditions: in vivo. Put shortly: as §1
Data set [13] can be described thus: Ratio of AUClast in CD1 mouse brain to plasma at 100 mg/kg, po measured upto 6 hrs by LC-MS/MS analysis. Format: ADME, organism-based. The method, boiled down: as §1
Data set [14] deals with hERG (KCNH2) (Homo sapiens, UniProt Q12809). Description: Inhibition of hERG at 10 uM relative to control. Format: toxicity. (In general: The hERG channel carries a current that helps repolarise heart muscle cells.)
Data set [15] in a line: Ratio of AUClast in CD1 mouse spinal cord to plasma at 100 mg/kg, po measured upto 6 hrs by LC-MS/MS analysis. Format: ADME, organism-based. The method, boiled down:
as §1

Data set [16] has as its system Mus musculus. Description: Analgesic activity in mouse model of sciatic nerve chronic constriction injury-induced neuropathic pain assessed as increase in ipsilateral paw withdrawal latency at 100 mg/kg, po measured at 1 and 2 hrs on day 12 post injury by Hargreaves test. Format: functional, organism-based. The settings on record: time 12.0 day. Put shortly: (§2)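 Humanized MRGPRX1 mice, both sexes, 2–3 months old, 20–30 g, sciatic nerve CCI. Given 100 mg/kg orally (n=4–5/group, vehicle comparator). Heat withdrawal latency by Hargreaves test on days 12 and 26 post-CCI, compared with pre-drug and vehicle; two-way mixed-model ANOVA with Bonferroni test, mean + SD.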

Data set [17] can be described thus: Acute toxicity in mouse expressing MRGPRX1 at 100 mg/kg, po measured upto 1.5 hrs by rotarod test. Type of data set: organism-based. As to conditions: in vivo. The method, boiled down:
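Motor coordination was measured by rotarod in naïve humanized MRGPRX1 mice after 100 mg/kg po. Performance was compared with a vehicle-treated group and with pre-treatment values.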

Data set [18] has as its system Mus musculus. Description: Analgesic activity in mouse model of sciatic nerve chronic constriction injury-induced neuropathic pain assessed as increase in ipsilateral paw withdrawal latency at 100 mg/kg, po measured at 2 hrs post drug on day 26 post injury by Hargreaves test. Type of data set: functional, organism-based. Put shortly: as §2
The test system of data set [19] is Mus musculus. Briefly: Analgesic activity in mouse model of sciatic nerve chronic constriction injury-induced neuropathic pain assessed as increase in contralateral paw withdrawal latency at 100 mg/kg, po measured at 1 and 2 hrs on day 12 post injury by Hargreaves test. Type of data set: functional, organism-based. The settings on record: time 12.0 day. Put shortly: as §2

The test system of data set [20] is Mus musculus. Briefly: Analgesic activity in mouse model of sciatic nerve chronic constriction injury-induced neuropathic pain assessed as increase in contralateral paw withdrawal latency at 100 mg/kg, po measured at 2 hrs post drug on day 26 post injury by Hargreaves test. Type of data set: functional, organism-based. Put shortly:
as §2

For data set [21], the target named is T1, Mas-related G-protein coupled receptor member X1. Briefly: Agonist activity at human MRGPRX1 expressed in HEK293 cells upto 100 uM in absence of BAM8-22 by Fluo-dye based FLIPR assay. Type of data set: functional, cell-based. The settings on record: dose microM <=100. The method, boiled down: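 Human MRGPRX1 stably expressed in HEK293 cells, 25,000 cells/well, 2 days. Loaded with 2 µM Fluo-4 AM and 1% Trypan Red in HBSS for 50 min at 37°C, then 10 min at room temperature. Serially diluted compound in HBSS added; FLIPR imaging 2 min, signal taken as maximum minus minimum fluorescence.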

The nature of data set [22]: Drug metabolism in human liver microsomes assessed as CYP450 mediated oxidation of parent compound measured after 60 mins by UPLC analysis. Type of data set: ADME, Microsome. The settings on record: 1 h.

Results on 20 molecules are retold here after ChEMBL document CHEMBL5038664, “Thieno[2,3-d]pyrimidine-Based Positive Allosteric Modulators of Human Mas-Related G Protein-Coupled Receptor X1 (MRGPRX1)” (J Med Chem, 2022).

As a reminder, the EC50 is the concentration giving half of the maximal effect. By Emax is commonly meant the greatest response seen or fitted, relative to the assay's reference. For orientation: Tmax means the time at which the peak concentration occurs. One may read the Kp as the ratio of the level in a tissue or fluid to that in plasma or blood. In general, inhibition refers to the change of the read-out against control, counted positive when it falls. A low value points to a weak effect.

Active and inactive are the calls of the source. The calls are words filed in the database; no cut-off is given here. Some results are limits rather than exact numbers.

T1 sequence (Q96LB2 whole entry): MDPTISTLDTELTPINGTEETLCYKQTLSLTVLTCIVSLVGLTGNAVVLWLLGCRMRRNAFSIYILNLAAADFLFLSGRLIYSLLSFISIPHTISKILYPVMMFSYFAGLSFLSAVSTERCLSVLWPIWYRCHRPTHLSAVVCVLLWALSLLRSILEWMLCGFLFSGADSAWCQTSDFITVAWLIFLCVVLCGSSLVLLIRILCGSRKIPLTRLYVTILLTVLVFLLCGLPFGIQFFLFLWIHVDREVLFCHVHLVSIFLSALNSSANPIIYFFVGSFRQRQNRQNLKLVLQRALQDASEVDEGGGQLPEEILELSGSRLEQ
Chain of hERG (KCNH2) (Q12809 whole entry): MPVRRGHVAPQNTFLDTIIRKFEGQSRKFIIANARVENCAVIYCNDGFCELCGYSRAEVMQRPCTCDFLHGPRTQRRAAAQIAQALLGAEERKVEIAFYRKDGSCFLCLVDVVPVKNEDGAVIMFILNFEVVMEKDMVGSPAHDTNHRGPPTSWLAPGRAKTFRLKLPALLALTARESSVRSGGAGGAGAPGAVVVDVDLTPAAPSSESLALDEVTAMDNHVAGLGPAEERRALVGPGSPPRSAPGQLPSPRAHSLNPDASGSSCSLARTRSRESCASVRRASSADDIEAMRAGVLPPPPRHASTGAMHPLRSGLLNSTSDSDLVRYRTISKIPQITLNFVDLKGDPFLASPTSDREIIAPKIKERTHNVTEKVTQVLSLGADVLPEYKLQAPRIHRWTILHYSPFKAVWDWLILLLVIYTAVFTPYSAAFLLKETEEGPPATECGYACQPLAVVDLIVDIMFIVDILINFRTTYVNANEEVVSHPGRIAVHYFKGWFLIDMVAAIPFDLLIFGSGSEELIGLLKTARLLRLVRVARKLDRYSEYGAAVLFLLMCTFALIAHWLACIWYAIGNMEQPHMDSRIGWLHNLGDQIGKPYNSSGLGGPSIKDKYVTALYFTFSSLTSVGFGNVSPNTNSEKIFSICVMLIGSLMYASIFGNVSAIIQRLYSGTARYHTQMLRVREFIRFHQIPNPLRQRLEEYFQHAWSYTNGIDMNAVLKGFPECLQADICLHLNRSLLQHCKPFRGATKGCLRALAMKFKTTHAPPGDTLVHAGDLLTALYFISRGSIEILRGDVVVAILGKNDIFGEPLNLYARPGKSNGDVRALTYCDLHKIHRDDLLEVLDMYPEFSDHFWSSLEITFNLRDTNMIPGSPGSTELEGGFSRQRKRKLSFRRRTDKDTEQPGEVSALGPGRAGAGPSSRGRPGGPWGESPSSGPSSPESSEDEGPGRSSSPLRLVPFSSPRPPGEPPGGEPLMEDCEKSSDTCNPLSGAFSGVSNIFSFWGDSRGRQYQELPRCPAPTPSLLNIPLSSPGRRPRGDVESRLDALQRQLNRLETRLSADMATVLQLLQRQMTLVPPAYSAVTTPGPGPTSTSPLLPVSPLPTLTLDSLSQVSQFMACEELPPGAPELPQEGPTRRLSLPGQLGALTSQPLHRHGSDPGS

As for `Cc1cccc(Oc2ncnc3sc(C)c(C)c23)c1`, in data set [1], the EC50 is 25000 nM. In addition, the Emax in data set [2] came to 40%.

On to `Cc1ccccc1Oc1ncnc2sc(C)c(C)c12`, for which the concentration giving a half-maximal response (EC50) in data set [1] worked out at 480 nM. The Emax in [2] amounted to 118%.

`CC(C)(C)c1sc2ncnc(Oc3ccccc3OC(F)(F)F)c2c1-c1ccc(F)cc1`: the concentration for a half-maximal effect (EC50) in [1] turned out to be 230 nM. The maximal response (Emax) in [2] was 143%. Besides, the Stability was 28% in [3], 5% in data set [4], above 95% in data set [5] and above 95% in data set [6].

On to `Cc1ccccc1Oc1ncnc2sccc12`, for which the concentration giving a half-maximal response (EC50) in data set [1] was 14500 nM. Moreover, the Emax in data set [2] is 88%.

As for `Fc1ccccc1Oc1ncnc2scc(C(F)(F)F)c12`, the EC50 in data set [1] was found to be 2100 nM. For the same molecule, the maximal response (Emax) in data set [2] was found to be 94%. In addition, the Stability in data set [3] is recorded as below 5%; in [4] it was below 5%; in [5], 40%; in data set [6], below 5%.

With `Cc1sc2ncnc(Oc3ccc(C(F)(F)F)cc3)c2c1C`, the concentration for a half-maximal effect (EC50) in [1] was above 100000 nM.

On to `CC(C)(C)c1sc2ncnc(Oc3ccccc3OC(F)(F)F)c2c1-c1ccc(Cl)c(Cl)c1`, for which the Activity entry in data set [7], in data set [9] and in data set [17] was “Non-Toxic” in each case. Besides, the outcome in [8], in data set [19], in [20] and in [21] was inactive. Moreover, in data set [2], the maximum response (Emax) came out at 114%. Also, the Stability in data set [3] is recorded as 58%; in data set [4], 25%; in data set [5] it was above 95%; in data set [6], above 95%. Besides, the Tmax in data set [10], in [11] and in data set [12] was 1 h in each case. Further, the Kp at 6 h in [13] stood at 2.2; in data set [15], 12.7. The molecule also showed an inhibition at 10 µM in data set [14] of 50%. The result in data set [16] and in data set [18] was Active.

`Cc1sc2ncnc(Oc3cccc(C(F)(F)F)c3)c2c1C`: in [1], the EC50 was above 100000 nM.

With `Fc1ccccc1Oc1ncnc2sccc12`, the EC50 in [1] is 4200 nM. Besides, in data set [2], the maximal effect (Emax) was 95%.

As to `Cc1sc2ncnc(Oc3cccc(F)c3)c2c1C`, in data set [1], the EC50 was determined as 30000 nM. Moreover, in [2], the maximal effect (Emax) was determined as 55%.

Regarding `CC(C)(C)c1sc2ncnc(Oc3ccccc3F)c2c1-c1ccc(F)cc1`, the maximum response (Emax) in [2] came to 145%. Further, the Stability in [3] was 7%; in [4], below 5%; in [5], above 95%; in data set [6], 88%.

Turning to `Cc1sc2ncnc(Oc3ccccc3)c2c1C`, the concentration giving a half-maximal response (EC50) in [1] is 1600 nM. Besides, the Emax in data set [2] turned out to be 89%.

Turning to `CC(C)(C)c1sc2ncnc(Oc3ccccc3F)c2c1-c1ccccc1`, the EC50 in [1] stood at 340 nM. Moreover, the maximum response (Emax) in data set [2] came to 95%. Further, the Stability is reported as 14% in data set [3], below 5% in data set [4] and 78% in [6].

Take `CC(C)(C)c1cc2c(Oc3ccccc3F)ncnc2s1`: the EC50 in data set [1] came out at 320 nM. Besides, the Emax in [2] was 105%. The Stability is below 5% in data set [3], below 5% in [4], 75% in data set [5] and 61% in data set [6].

For `Cc1sc2ncnc(Oc3ccc(F)cc3)c2c1C`, the EC50 in [1] was found to be 1100 nM. Also, the Emax in data set [2] was determined as 83%.

In the case of `Cc1csc2ncnc(Oc3ccccc3F)c12`, the EC50 in data set [1] worked out at 1700 nM. The maximal response (Emax) in [2] amounted to 94%.

`Cc1ccc(Oc2ncnc3sc(C)c(C)c23)cc1`: the EC50 in [1] was 2700 nM. In addition, the maximal effect (Emax) in data set [2] was determined as 88%.

In the case of `Cc1sc2ncnc(Oc3ccccc3F)c2c1C`, in [1], the 50% effective concentration (EC50) was 220 nM. Also, in [2], the Emax came out at 112%. Besides, the Stability in [3], in data set [4], in data set [5] and in data set [6] was below 5% each time. For the same molecule, the Drug metabolism entry in data set [22] is listed as “Metabolite_Detected”.

Regarding `Cc1cc2c(Oc3ccccc3F)ncnc2s1`, the concentration giving a half-maximal response (EC50) in data set [1] was found to be 1500 nM. In addition, in data set [2], the Emax is 90%.

On to `Cc1sc2ncnc(Oc3ccccc3C(F)(F)F)c2c1C`, for which the EC50 in data set [1] came to 520 nM. Further, in [2], the Emax was found to be 95%.
